Reference: PMC3128676 (Angewandte Chemie (International ed. in English), 2011)
Entries after “also recorded” stand apart in the source; their conditions may differ.

What was measured:
[1] = In vivo biodistribution and clearance in CD-1 mice; conditions: for Uptake in intestine / Uptake in kidneys / Uptake in liver / CBR Bl (bladder) relative to abdominal wall / CBR He/Lu (heart/lungs) relative to abdominal wall / CBR In (intestine) relative to abdominal wall / CBR Li (liver) relative to abdominal wall / CBR Re (rectum) relative to abdominal wall / CBR Sk/Mu (skin/muscle) relative to abdominal wall / CBR Sp (spleen) relative to abdominal wall / Carcass (retention) / Eliminated (from the body into urine): 4 h postinjection; for β-phase blood half-life (t1/2β): CD-1 mice, 40 pmol/g i.v.; for CBR Bl (bladder) relative to abdominal wall / CBR He/Lu (heart/lungs) relative to abdominal wall / CBR In (intestine) relative to abdominal wall / CBR Li (liver) relative to abdominal wall / CBR Re (rectum) relative to abdominal wall / CBR Sk/Mu (skin/muscle) relative to abdominal wall / CBR Sp (spleen) relative to abdominal wall / Carcass (retention) / Eliminated (from the body into urine): Mouse; for half-life: blood; for half-life / tissue uptake at 4 h: 40 pmol/g; for Route of elimination (renal clearance), in words: mice, 4 h
Summary of the method: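 CD-1 male mice (25 to 30 g) received 40 pmol/g fluorophore in saline i.v. and were imaged with the FLARE system on surgically exposed organs. Excitation was 14 mW/cm2 of 745–779 nm-filtered light, with emission through an 800–848 nm bandpass and exposure and normalization held constant. ROI fluorescence and background gave CBR = (FL–BG)/BG, scored against abdominal wall. N = 5, mean ± S.D.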

[2] = Optical property measurements in 100% FBS at 37°C; format: physicochemical; conditions: for Stokes Shift / λem / λexc / ε (extinction coefficient) / Φ (fluorescence quantum yield): 100% FBS; for ε (extinction coefficient): 50 mM HEPES pH 7.4, 37°C; for Φ (fluorescence quantum yield): ICG in DMSO as standard
Summary of the method: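 Spectra were taken at 37°C in 100% FBS buffered with 50 mM HEPES, pH 7.4, on fiberoptic absorbance (200–1100 nm) and fluorescence (350–1000 nm) spectrometers. Excitation was a 770 nm laser diode set to 8 mW. […] Dyes available only as NHS ester were first hydrolysed to acid in 50 mM borate, pH 9.0, for 3 h.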

Stability in warm serum = format: in vitro ADME, bovine; conditions: 100% FBS, up to 4 h
[3] = In vivo biodistribution and clearance in SD rats; parameters: species or system Sprague-Dawley (SD) rats; conditions: Rat, 4 h postinjection
Summary of the method: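 Sprague-Dawley male rats (250 to 300 g) received 40 pmol/g fluorophore in saline i.v. and were imaged with the FLARE system on surgically exposed organs. Excitation was 14 mW/cm2 of 745–779 nm light, with emission through an 800–848 nm bandpass and exposure held constant. CBR = (FL–BG)/BG was scored relative to abdominal wall. N = 5.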

[4] = in dimethyl sulfoxide; cited from earlier work
serum proteins = format: in vitro ADME, bovine; conditions: 4 h incubation in 100% FBS

Compound | CBR Bl (bladder) relative to abdominal wall [1] | CBR He/Lu (heart/lungs) relative to abdominal wall [1] | CBR In (intestine) relative to abdominal wall [1] | CBR Li (liver) relative to abdominal wall [1] | CBR Re (rectum) relative to abdominal wall [1] | CBR Sk/Mu (skin/muscle) relative to abdominal wall [1] | CBR Sp (spleen) relative to abdominal wall [1] | Carcass (retention) [1] | Eliminated (from the body into urine) [1] | Stokes Shift [2] | λem [2] | λexc [2] | ε (extinction coefficient) [2] | Φ (fluorescence quantum yield) [2] | Decomposition (Stability in warm serum) | CBR Bl (bladder) relative to abdominal wall [3] | CBR He/Lu (heart/lungs) relative to abdominal wall [3] | CBR In (intestine) relative to abdominal wall [3] | CBR Li (liver) relative to abdominal wall [3] | CBR Re (rectum) relative to abdominal wall [3] | further results
CC1(C)C(=CC=C2CCCC(C=CC3=[N+](CCCCCC(=O)[O-])c4ccc(S(=O)(=O)[O-])cc4C3(C)C)=C2Oc2ccc(S(=O)(=O)[O-])cc2)N(CCCCS(=O)(=O)[O-])c2ccc(S(=O)(=O)[O-])cc21.[Na+].[Na+].[Na+].[Na+] [CW800, IRDye™800-CW carboxylic acid] | +++ (+++, > 5) | – (–, 0 to 1) | +++ (+++, > 5) | – (–, 0 to 1) | ++ (++, 2 to 5) | + (+, 1 to 2) | – (–, 0 to 1) | 52.4 ± 9.6 %ID | 44.0 ± 4.6 %ID | 14 nm | 800 nm | 786 nm | 237,000 M^-1cm^-1 | 14.2% | 4.0% | +++ (+++, > 5) | – (–, 0 to 1) | +++ (+++, > 5) | + (+, 1 to 2) | + (+, 1 to 2) | Uptake in intestine [1]: 28.5 ± 7.0 %ID/g; Uptake in kidneys [1]: 7.3 ± 1.3 %ID/g; Uptake in liver [1]: 11.4 ± 0.8 %ID/g; β-phase blood half-life (t1/2β) [1]: 18.5 min; CBR Sk/Mu (skin/muscle) relative to abdominal wall [3]: + (+, 1 to 2); CBR Sp (spleen) relative to abdominal wall [3]: – (–, 0 to 1)
CC1(C)C(/C=C/C=C/C=C/C=C2\N(CCCCS(=O)(=O)O)c3ccc4ccccc4c3C2(C)C)=[N+](CCCCS(=O)(=O)[O-])c2ccc3ccccc3c21 [ICG, indocyanine green] | – (–, 0 to 1) | – (–, 0 to 1) | +++ (+++, > 5) | ++ (++, 2 to 5) | + (+, 1 to 2) | – (–, 0 to 1) | – (–, 0 to 1) | 97.1 ± 9.4 %ID | 2.2 ± 0.9 %ID | 15 nm | 822 nm | 807 nm | 121,000 M^-1cm^-1 | 9.3% | 5.9% | – (–, 0 to 1) | – (–, 0 to 1) | +++ (+++, > 5) | ++ (++, 2 to 5) | + (+, 1 to 2) | half-life ([1]; male, CD-1, mouse, iv): 3.6 min; tissue uptake at 4 h ([1]; male, CD-1, mouse, intestine, intravenous): 62 ± 6.6 %ID/g; tissue uptake at 4 h ([1]; male, CD-1, mouse, kidneys, intravenous): 5.9 ± 1 %ID/g; tissue uptake at 4 h ([1]; male, CD-1, mouse, liver, intravenous): 27.1 ± 0.5 %ID/g; Route of elimination (renal clearance), in words [1]: undetectable in urine; half-life ([1]; mouse, intravenous): 2 to 5 min; Φ (fluorescence quantum yield) of calibration standard [4]: 13%; Serum protein binding (HD shift by GFC) (serum proteins): significant HD shift; CBR Sk/Mu (skin/muscle) relative to abdominal wall [3]: – (–, 0 to 1); CBR Sp (spleen) relative to abdominal wall [3]: – (–, 0 to 1)
CC1(C)C(/C=C/C2=C(Oc3ccc(CCC(=O)O)cc3)C(=C/C=C3/N(CCC[N+](C)(C)C)c4ccc(S(=O)(=O)O)cc4C3(C)C)/CCC2)=[N+](CCC[N+](C)(C)C)c2ccc(S(=O)(=O)O)cc21 [ZW800-1] | +++ (+++, > 5) | – (–, 0 to 1) | – (–, 0 to 1) | – (–, 0 to 1) | – (–, 0 to 1) | – (–, 0 to 1) | – (–, 0 to 1) | 12.4 ± 3.4 %ID | 86.0 ± 15.4 %ID | 16 nm | 788 nm | 772 nm | 249,000 M^-1cm^-1 | 15.1% | 5.5% | +++ (+++, > 5) | – (–, 0 to 1) | – (–, 0 to 1) | – (–, 0 to 1) | – (–, 0 to 1) | Found in urine ([1]; 1 h post-injection): 51.3 ± 9.7 %ID; Uptake in intestine [1]: 0.7 ± 0.4 %ID/g; Uptake in kidneys [1]: 9.8 ± 2.2 %ID/g; Uptake in liver [1]: 0.9 ± 0.1 %ID/g; β-phase blood half-life (t1/2β) [1]: 15.1 min; Route of elimination (renal clearance), in words [1]: exclusively cleared by the kidneys; also recorded: mostly renally cleared; Serum protein binding (HD shift by GFC) (serum proteins): does not exhibit protein binding; also recorded: no serum protein binding; also recorded: did not adsorb to serum proteins; Product of extinction coefficient and quantum yield in serum, relative to ICG ([2]; in serum): over 3 fold; CBR Sk/Mu (skin/muscle) relative to abdominal wall [3]: – (–, 0 to 1); CBR Sp (spleen) relative to abdominal wall [3]: – (–, 0 to 1); Carcass (retention) ([3]; not measured directly): 14.8 ± 6.5 %ID; Eliminated ([3]; not measured directly): 83.4 ± 15.9 %ID
IRDye™800-RS carboxylic acid [RS800] | ++ (++, 2 to 5) | – (–, 0 to 1) | ++ (++, 2 to 5) | – (–, 0 to 1) | +++ (+++, > 5) | – (–, 0 to 1) | – (–, 0 to 1) | 79.0 ± 4.1 %ID | 15.5 ± 1.2 %ID | 16 nm | 800 nm | 784 nm | 240,000 M^-1cm^-1 | 16.9% | 4.4% | – (–, 0 to 1) | – (–, 0 to 1) | +++ (+++, > 5) | – (–, 0 to 1) | ++ (++, 2 to 5) | β-phase blood half-life (t1/2β) [1]: 11.2 min; Renal filtration / renal excretion ([1]; approximate, discussion statement): ≈ 20%; CBR Sk/Mu (skin/muscle) relative to abdominal wall [3]: – (–, 0 to 1); CBR Sp (spleen) relative to abdominal wall [3]: – (–, 0 to 1)
